Legend:
[1] = Drug excretion in feces of human treated with [14C]sunitinib at 50 mg, po administered as single dose by liquid scintillation counting; conditions: in vivo
[2] = Drug excretion in feces of male cynomolgus monkey treated with [14C]sunitinib at 6 mg/kg, po administered as single dose by liquid scintillation counting; format: ADME, organism-based, Macaca fascicularis; design: dose 6 mg/kg, dosed compound name [14C]Sunitinib, route oral; conditions: in vivo
In short: (§1)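 Cynomolgus monkeys given one oral gavage dose of [14C]sunitinib L-malate, 6 mg/kg (37 µCi/kg). Urine collected at 0-4, 4-8 and 8-24 h, feces at 0-8 and 8-24 h, then both daily to 14 days; samples stored at -80 °C. Duplicate urine aliquots counted by liquid scintillation; homogenized feces combusted before counting.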

[3] = Drug excretion in feces of female Sprague-Dawley rat treated with [14C]sunitinib at 5 mg/kg, iv administered as single dose by liquid scintillation counting; format: ADME, organism-based; design: dose 5 mg/kg, dosed compound name [14C]Sunitinib, route intravenous; conditions: in vivo
In short: (§2)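 Five female rats given a single tail-vein bolus of [14C]sunitinib L-malate, 5 mg/kg free base equivalents (50 µCi/kg). Urine and feces collected over 0-72 h into dry-ice cooled containers. Urine counted directly by liquid scintillation; feces homogenized and combusted in oxygen before counting. Expired air also monitored.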

[4] = Drug excretion in feces of female Sprague-Dawley rat treated with [14C]sunitinib at 15 mg/kg, po administered as single dose by liquid scintillation counting; format: ADME, organism-based; design: dose 15 mg/kg, dosed compound name [14C]Sunitinib, route oral; conditions: in vivo
In short: (§3)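 Female and male rats given one oral gavage dose, 15 mg/kg free base equivalents (50 µCi/kg). Urine and feces collected on dry ice, protected from light, over 0-4, 4-8 and 8-24 h, then daily to 72 h. Urine aliquots counted by liquid scintillation; homogenized feces combusted in oxygen before counting. Counts 5 min, external quench correction.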

[5] = Drug excretion in feces of female cynomolgus monkey treated with [14C]sunitinib at 6 mg/kg, po administered as single dose by liquid scintillation counting; format: ADME, organism-based, Macaca fascicularis; design: dose 6 mg/kg, dosed compound name [14C]Sunitinib, route oral; conditions: in vivo
In short: as §1

[6] = Drug excretion in urine of male cynomolgus monkey treated with [14C]sunitinib at 6 mg/kg, po administered as single dose by liquid scintillation counting; format: ADME, organism-based, Macaca fascicularis; design: dose 6 mg/kg, dosed compound name [14C]Sunitinib, route oral; conditions: in vivo
In short: as §1

[7] = Drug excretion in urine of human treated with [14C]sunitinib at 50 mg, po administered as single dose by liquid scintillation counting; conditions: in vivo
[8] = tested on: Cynomolgus monkey; assay: Tmax in male cynomolgus monkey plasma treated with [14C]sunitinib at 6 mg/kg, po administered as single dose by LC/MS/MS analysis; format: ADME, organism-based, Macaca fascicularis; design: dose 6 mg/kg, dosed compound name [14C]Sunitinib, route oral; conditions: in vivo
[9] = tested on: Rattus norvegicus; assay: AUC (0 to infinity) in male Sprague-Dawley rat plasma treated with [14C]sunitinib at 15 mg/kg, po administered as single dose by LC/MS/MS analysis; format: ADME, organism-based; design: time infinity, dose 15 mg/kg, dosed compound name [14C]Sunitinib, route oral; conditions: in vivo
In short: (§4)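 Single dose of [14C]sunitinib L-malate as free base, 50 µCi/kg. IV dose was 5 mg/kg by tail vein in 5 females. Oral dose was 15 mg/kg by gavage in 3 females and 3 males. Total radioactivity was by scintillation counting. […] Cmax was read from raw data, t½ by log-linear regression, AUC by linear trapezoidal rule.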

[10] = Drug excretion in urine of female Sprague-Dawley rat treated with [14C]sunitinib at 15 mg/kg, po administered as single dose by liquid scintillation counting; format: ADME, organism-based; design: dose 15 mg/kg, dosed compound name [14C]Sunitinib, route oral; conditions: in vivo
In short: as §3

[11] = Drug excretion in feces of male Sprague-Dawley rat treated with [14C]sunitinib at 15 mg/kg, po administered as single dose by liquid scintillation counting; format: ADME, organism-based; design: dose 15 mg/kg, dosed compound name [14C]Sunitinib, route oral; conditions: in vivo
In short: as §3

[12] = tested on: Rattus norvegicus; assay: Tmax in female Sprague-Dawley rat plasma treated with [14C]sunitinib at 5 mg/kg, iv administered as single dose by LC/MS/MS analysis; format: ADME, organism-based; design: dose 5 mg/kg, dosed compound name [14C]Sunitinib, route intravenous; conditions: in vivo
[13] = tested on: Cynomolgus monkey; assay: Terminal half life in male cynomolgus monkey plasma treated with [14C]sunitinib at 6 mg/kg, po administered as single dose by LC/MS/MS analysis; format: ADME, organism-based, Macaca fascicularis; design: dose 6 mg/kg, dosed compound name [14C]Sunitinib, route oral; conditions: in vivo
[14] = tested on: Rattus norvegicus; assay: Apparent terminal half life in female Sprague-Dawley rat plasma treated with [14C]sunitinib at 5 mg/kg, iv administered as single dose by LC/MS/MS analysis; format: ADME, organism-based; design: dose 5 mg/kg, dosed compound name [14C]Sunitinib, route intravenous; conditions: in vivo
In short: as §4

[15] = tested on: Homo sapiens; assay: Cmax in human plasma treated with [14C]sunitinib at 50 mg, po administered as single dose by LC/MS/MS analysis; format: ADME, organism-based; design: dose 50 mg, route oral, dosed compound name [14C]Sunitinib; conditions: in vivo
In short: (§5)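 Open-label phase I study in 8 subjects given one 50 mg oral dose of [14C]sunitinib (100 µCi). Plasma total radioactivity was counted by scintillation on triplicate 0.25 mL aliquots. Sunitinib was quantified by LC-MS-MS. Noncompartmental analysis: Cmax read directly, terminal t½ = ln(2)/slope of the log-concentration regression, AUC by linear trapezoidal rule to the last detectable concentration.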

[16] = tested on: Rattus norvegicus; assay: AUC (0 to infinity) in female Sprague-Dawley rat plasma treated with [14C]sunitinib at 5 mg/kg, iv administered as single dose by LC/MS/MS analysis; format: ADME, organism-based; design: time infinity, dose 5 mg/kg, dosed compound name [14C]Sunitinib, route intravenous; conditions: in vivo
In short: as §4

[17] = tested on: Homo sapiens; assay: Tmax in human plasma treated with [14C]sunitinib at 50 mg, po administered as single dose by LC/MS/MS analysis; format: ADME, organism-based; design: dosed compound name [14C]Sunitinib; conditions: in vivo
[18] = tested on: Cynomolgus monkey; assay: Cmax in male cynomolgus monkey plasma treated with [14C]sunitinib at 6 mg/kg, po administered as single dose by LC/MS/MS analysis; format: ADME, organism-based, Macaca fascicularis; design: dose 6 mg/kg, dosed compound name [14C]Sunitinib, route oral; conditions: in vivo
In short: (§6)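 Cynomolgus monkeys of both sexes received one oral gavage of [14C]sunitinib L-malate at 6 mg/kg (37 µCi/kg). Femoral-vein blood was taken into heparin from 0.5 to 336 h. Plasma was kept cold and protected from light, then stored at -80 °C. Total radioactivity was by scintillation counting and sunitinib by methanol-extraction LC-MS-MS. Cmax was from raw data, t½ from the log-linear terminal slope, AUC(0-∞) by linear trapezoidal rule.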

[19] = tested on: Cynomolgus monkey; assay: AUC (0 to infinity) in female cynomolgus monkey plasma treated with [14C]sunitinib at 6 mg/kg, po administered as single dose by LC/MS/MS analysis; format: ADME, organism-based, Macaca fascicularis; design: time infinity, dose 6 mg/kg, dosed compound name [14C]Sunitinib, route oral; conditions: in vivo
In short: as §6

[20] = tested on: Cynomolgus monkey; assay: Terminal half life in female cynomolgus monkey plasma treated with [14C]sunitinib at 6 mg/kg, po administered as single dose by LC/MS/MS analysis; format: ADME, organism-based, Macaca fascicularis; design: dose 6 mg/kg, dosed compound name [14C]Sunitinib, route oral; conditions: in vivo
[21] = tested on: Rattus norvegicus; assay: Apparent terminal half life in male Sprague-Dawley rat plasma treated with [14C]sunitinib at 15 mg/kg, po administered as single dose by LC/MS/MS analysis; format: ADME, organism-based; design: dose 15 mg/kg, dosed compound name [14C]Sunitinib, route oral; conditions: in vivo
In short: as §4

[22] = Retention time of compound by LC/MS/MS analysis; format: physicochemical; design: dosed compound name [14C]Sunitinib
[23] = tested on: Rattus norvegicus; assay: Apparent terminal half life in female Sprague-Dawley rat plasma treated with [14C]sunitinib at 15 mg/kg, po administered as single dose by LC/MS/MS analysis; format: ADME, organism-based; design: dose 15 mg/kg, dosed compound name [14C]Sunitinib, route oral; conditions: in vivo
In short: as §4

[24] = tested on: Homo sapiens; assay: Terminal half life in human plasma treated with [14C]sunitinib at 50 mg, po administered as single dose by LC/MS/MS analysis; format: ADME, organism-based; design: dosed compound name [14C]Sunitinib; conditions: in vivo
[25] = tested on: Homo sapiens; assay: AUC (0 to infinity) in human plasma treated with [14C]sunitinib at 50 mg, po administered as single dose by LC/MS/MS analysis; format: ADME, organism-based; design: dose 50 mg, time infinity, route oral, dosed compound name [14C]Sunitinib; conditions: in vivo
In short: as §5

[26] = Drug excretion in urine of female Sprague-Dawley rat treated with [14C]sunitinib at 5 mg/kg, iv administered as single dose by liquid scintillation counting; format: ADME, organism-based; design: dose 5 mg/kg, dosed compound name [14C]Sunitinib, route intravenous; conditions: in vivo
In short: as §2

[27] = tested on: Rattus norvegicus; assay: Cmax in female Sprague-Dawley rat plasma treated with [14C]sunitinib at 15 mg/kg, po administered as single dose by LC/MS/MS analysis; format: ADME, organism-based; design: dose 15 mg/kg, dosed compound name [14C]Sunitinib, route oral; conditions: in vivo
In short: as §4

[28] = Drug excretion in urine of male Sprague-Dawley rat treated with [14C]sunitinib at 15 mg/kg, po administered as single dose by liquid scintillation counting; format: ADME, organism-based; design: dose 15 mg/kg, dosed compound name [14C]Sunitinib, route oral; conditions: in vivo
In short: as §3

[29] = tested on: Rattus norvegicus; assay: Tmax in male Sprague-Dawley rat plasma treated with [14C]sunitinib at 15 mg/kg, po administered as single dose by LC/MS/MS analysis; format: ADME, organism-based; design: dose 15 mg/kg, dosed compound name [14C]Sunitinib, route oral; conditions: in vivo
[30] = tested on: Cynomolgus monkey; assay: Tmax in female cynomolgus monkey plasma treated with [14C]sunitinib at 6 mg/kg, po administered as single dose by LC/MS/MS analysis; format: ADME, organism-based, Macaca fascicularis; design: dose 6 mg/kg, dosed compound name [14C]Sunitinib, route oral; conditions: in vivo
[31] = tested on: Rattus norvegicus; assay: Cmax in female Sprague-Dawley rat plasma treated with [14C]sunitinib at 5 mg/kg, iv administered as single dose by LC/MS/MS analysis; format: ADME, organism-based; design: dose 5 mg/kg, dosed compound name [14C]Sunitinib, route intravenous; conditions: in vivo
In short: as §4

[32] = tested on: Cynomolgus monkey; assay: Cmax in female cynomolgus monkey plasma treated with [14C]sunitinib at 6 mg/kg, po administered as single dose by LC/MS/MS analysis; format: ADME, organism-based, Macaca fascicularis; design: dose 6 mg/kg, dosed compound name [14C]Sunitinib, route oral; conditions: in vivo
In short: as §6

[33] = tested on: Cynomolgus monkey; assay: AUC (0 to infinity) in male cynomolgus monkey plasma treated with [14C]sunitinib at 6 mg/kg, po administered as single dose by LC/MS/MS analysis; format: ADME, organism-based, Macaca fascicularis; design: time infinity, dose 6 mg/kg, dosed compound name [14C]Sunitinib, route oral; conditions: in vivo
In short: as §6

[34] = tested on: Rattus norvegicus; assay: Cmax in male Sprague-Dawley rat plasma treated with [14C]sunitinib at 15 mg/kg, po administered as single dose by LC/MS/MS analysis; format: ADME, organism-based; design: dose 15 mg/kg, dosed compound name [14C]Sunitinib, route oral; conditions: in vivo
In short: as §4

[35] = tested on: Rattus norvegicus; assay: Tmax in female Sprague-Dawley rat plasma treated with [14C]sunitinib at 15 mg/kg, po administered as single dose by LC/MS/MS analysis; format: ADME, organism-based; design: dose 15 mg/kg, dosed compound name [14C]Sunitinib, route oral; conditions: in vivo
[36] = Drug excretion in urine of female cynomolgus monkey treated with [14C]sunitinib at 6 mg/kg, po administered as single dose by liquid scintillation counting; format: ADME, organism-based, Macaca fascicularis; design: dose 6 mg/kg, dosed compound name [14C]Sunitinib, route oral; conditions: in vivo
In short: as §1

[37] = tested on: Rattus norvegicus; assay: AUC (0 to infinity) in female Sprague-Dawley rat plasma treated with [14C]sunitinib at 15 mg/kg, po administered as single dose by LC/MS/MS analysis; format: ADME, organism-based; design: time infinity, dose 15 mg/kg, dosed compound name [14C]Sunitinib, route oral; conditions: in vivo
In short: as §4

## Cc1[nH]c(/C=C2\C(=O)Nc3ccc(F)cc32)c(C)c1C(=O)NCCN
[1]
  Compound recovery: metabolite_not_detected
[2]
  Compound recovery: 1%
[3]
  Compound recovery: 1.1%
[4]
  Compound recovery: 1.7%
[5]
  Compound recovery: 0.8%

## CCNCCNC(=O)c1c(C)[nH]c(/C=C2\C(=O)Nc3ccc(F)cc32)c1C
[6]
  Compound recovery: 1.1%
[7]
  Compound recovery: 6.9%
[8]
  Tmax: 8 h
[9]
  AUC: 68854 ng·h/mL
[10]
  Compound recovery: 1.4%
[11]
  Compound recovery: 21%
[12]
  Tmax: 3 h
[13]
  beta t1/2: 19 h
[14]
  t1/2 lambda z: 8.4 h
[15]
  Cmax: 6.2 ng/mL
[16]
  AUC: 6724 ng·h/mL
[1]
  Compound recovery: 25%
[17]
  Tmax: 6.7 h
[18]
  Cmax: 67 ng/mL
[19]
  AUC: 1272 ng·h/mL
[20]
  beta t1/2: 19 h
[21]
  t1/2 lambda z: 7.1 h
[22]
  Retention_time: 2.5 min
[23]
  t1/2 lambda z: 9 h
[24]
  beta t1/2: 93.2 h
[25]
  AUC: 592.6 ng·h/mL
[26]
  Compound recovery: 0.5%
[27]
  Cmax: 1412 ng/mL
[3]
  Compound recovery: 18.5%
[28]
  Compound recovery: 1.7%
[29]
  Tmax: 6 h
[30]
  Tmax: 7 h
[31]
  Cmax: 450 ng/mL
[4]
  Compound recovery: 32.1%
[32]
  Cmax: 54 ng/mL
[33]
  AUC: 1383 ng·h/mL
[34]
  Cmax: 4561 ng/mL
[35]
  Tmax: 7 h
[36]
  Compound recovery: 1.4%
[37]
  AUC: 37225 ng·h/mL
